In data set [1] the test system is A549. Description: Antiproliferative activity against human A549 cells assessed as reduction in cell viability after 48 hrs by MTT assay. The following applies: A549, 48 h. Type of data set: functional, cell-based. An outline of the steps: (§1)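 Cell lines grown at 37 °C in 5% CO2: A2780, A549, HL7702 and PC3 in RPMI 1640; HT29 in McCoy's 5A; HepG2 and PANC-1 in DMEM; all media with 10% FBS and penicillin/streptomycin. Cells seeded and left overnight, then exposed to compound for 48 h. MTT (5 mg/mL solution) added for 4 h at 37 °C, formazan dissolved in DMSO, absorbance read at 570 nm. IC50 taken from viability; run in triplicate.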

The subject of data set [2] is A2780. Description: Antiproliferative activity against human A2780 cells assessed as reduction in cell viability after 48 hrs by MTT assay. The class given is functional, cell-based. The following applies: A2780, 48 h. An outline of the steps: as §1
On the technique in general: Tetrazolium dyes change colour on reduction, which living cells bring about.

Data set [3] has as its system HepG2. The data set can be described thus: Antiproliferative activity against human HepG2 cells assessed as reduction in cell viability after 48 hrs by MTT assay. The following applies: HepG2, 48 h. Type of data set: functional, cell-based. The method, boiled down: as §1
For data set [4], the system named is HT-29. The data set can be described thus: Antiproliferative activity against human HT29 cells assessed as reduction in cell viability after 48 hrs by MTT assay. Type of data set: functional, cell-based. The following applies: HT-29, 48 h. The method, boiled down:
as §1

The subject of data set [5] is PANC-1. Description: Antiproliferative activity against human PANC1 cells assessed as reduction in cell viability after 48 hrs by MTT assay. Type of data set: functional, cell-based. The conditions noted are these: PANC-1, 48 h. An outline of the steps:
as §1

Data set [6] concerns PC-3. The data set can be described thus: Antiproliferative activity against human PC-3 cells assessed as reduction in cell viability after 48 hrs by MTT assay. Type of data set: functional, cell-based. The following applies: PC-3, 48 h. An outline of the steps: as §1
The test system of data set [7] is L02. The data set can be described thus: Antiproliferative activity against human L02 cells assessed as reduction in cell viability after 48 hrs by MTT assay. The class given is cell-based. The conditions noted are these: L02, 48 h. An outline of the steps:
as §1

For data set [8], the system named is HepG2. Description: Induction of morphological changes in human HepG2 cells assessed as accumulation of cytoplasmic vacuoles at 4 uM after 24 hrs by optical microscopic method. The class given is functional, cell-based. An outline of the steps: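 Cells grown at 37 °C, 5% CO2 in media with 10% FBS and penicillin/streptomycin, then treated with compound. Cytoplasmic vacuoles judged by optical microscopy. Time course at 4 μM, or 10 h exposure across increasing concentrations.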

Data set [9] is described as follows: Drug uptake in human HepG2 cells mitochondria at 5 uM after 12 hrs by HPLC analysis. The class given is ADME. The conditions noted are these: hepg2, 12 h. An outline of the steps: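 HepG2 cells given 5 μM for 12 h, then homogenized in mitochondrial extraction reagent. Spun at 600 g, 4 °C, 10 min; supernatant spun again at 11000 g, 4 °C, 10 min, and the pellet taken as mitochondria. Drug content by HPLC on a C18 column with methanol–0.1% acetic acid (80:20), detection at 265 nm. Run thrice.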

Data set [10] relates to HepG2. Description: Induction of morphological changes in human HepG2 cells assessed as accumulation of cytoplasmic vacuoles >30 uM after 24 hrs by optical microscopic method. Type of data set: functional, cell-based. The following applies: dose microM >30, time 24.0 hrs.
Data set [11] relates to HepG2. Description: Synergistic antiproliferative activity against human HepG2 cells assessed as combination index after 48 hrs in presence BBR by MTT assay. The class given is functional.
Data set [12] relates to HepG2. The data set can be described thus: Synergistic antiproliferative activity against human HepG2 cells assessed as combination index at 20 to 80 uM after 48 hrs in presence of 10 to 40 uM HN by MTT assay. The conditions noted are these: dose 20-80 µM. The class given is functional.
Data set [13] has as its system HepG2. Description: Induction of morphological changes in human HepG2 cells assessed as accumulation of cytoplasmic vacuoles at 40 uM after 24 hrs by optical microscopic method. The class given is functional, cell-based.
Data set [14] deals with HepG2. Description: Synergistic antiproliferative activity against human HepG2 cells assessed as combination index after 48 hrs in presence HN by MTT assay. The class given is functional.

Activity calls are given as the source filed them. The calls are words filed in the database; no cut-off is given here.

The values below come from ChEMBL document CHEMBL4673249, “Anticancer Effects of Honokiol via Mitochondrial Dysfunction Are Strongly Enhanced by the Mitochondria-Targeting Carrier Berberine” (J Med Chem, 2020).

A word on the IC50: it is the concentration needed to halve the response being measured.

For `C=CCc1ccc(OCCCc2c3[n+](cc4c(OC)c(OC)ccc24)CCc2cc4c(cc2-3)OCO4)c(-c2ccc(O)c(CC=C)c2)c1`, the IC50 in data set [1] is above 5 µM; in data set [2], 3.03 µM; in [3], 3.71 µM; in data set [4], above 5 µM; in [5], above 5 µM; in data set [6], 2.26 µM. Moreover, in data set [7], the half-inhibitory concentration (IC50) stood at 5.21 µM. In addition, the result in data set [8] was Active.

For `C=CCc1ccc(OCCCCCc2c3[n+](cc4c(OC)c(OC)ccc24)CCc2cc4c(cc2-3)OCO4)c(-c2ccc(OC)c(CC=C)c2)c1`, the IC50 in data set [1] came to 1.71 µM; in [2], 1.36 µM; in data set [3], 1.04 µM; in data set [4], 1.56 µM; in data set [5] it was 2.96 µM; in data set [6] it was 1.12 µM. The concentration for half-maximal inhibition (IC50) in data set [7] came to 2.97 µM. Further, the outcome in [8] was Active.

Take `C=CCc1ccc(OC)c(-c2ccc(OCCCCCc3c4[n+](cc5c(OC)c(OC)ccc35)CCc3cc5c(cc3-4)OCO5)c(CC=C)c2)c1`: the IC50 in data set [1] was found to be 1.33 µM; in data set [2], 1.17 µM; in data set [3] it was 1.05 µM; in data set [4], 1.64 µM; in [5], 1.73 µM; in data set [6], 0.99 µM. Besides, the IC50 in data set [7] was 3.43 µM. In data set [8], the outcome was Active.

For the compound `COc1cccc2c1C(=O)c1c(O)c3c(c(O)c1C2=O)C[C@@](O)(C(=O)CO)C[C@@H]3O[C@H]1C[C@H](N)[C@H](O)[C@H](C)O1` [DOXORUBICIN], the IC50 in data set [1] stood at 3.08 µM; in [2], 0.71 µM; in [3], 0.67 µM; in data set [4], 5.92 µM; in data set [5], 1.73 µM; in data set [6], 0.93 µM. In addition, in [7], the half-maximal inhibitory concentration (IC50) was 2.24 µM.

`C=CCc1ccc(O)c(-c2ccc(OCCCc3c4[n+](cc5c(OC)c(OC)ccc35)CCc3cc5c(cc3-4)OCO5)c(CC=C)c2)c1`: the IC50 in [1] was 3.25 µM; in [2], 1.56 µM; in data set [3], 2.19 µM; in [4], above 5 µM; in [5], 6.02 µM; in data set [6] it was 1.17 µM. Further, in data set [7], the IC50 stood at 3.56 µM. The result in [8] was Active.

As for `C=CCc1ccc(OC)c(-c2ccc(O)c(CC=C)c2)c1`, the 50% inhibitory concentration (IC50) was above 30 µM in data set [1]; 24.7 µM in [2]; 29.7 µM in data set [3]; 35.4 µM in data set [4]; 16.4 µM in [5]; 24.8 µM in [6]. Also, the IC50 in [7] turned out to be 35.3 µM.

For `C=CCc1ccc(OCCC)c(-c2ccc(OCCCCCc3c4[n+](cc5c(OC)c(OC)ccc35)CCc3cc5c(cc3-4)OCO5)c(CC=C)c2)c1`, the IC50 in data set [1] amounted to 1.25 µM; in data set [2], 1.41 µM; in data set [3] it was 0.95 µM; in data set [4], 1.95 µM; in data set [5], 1.69 µM; in [6], 1.22 µM. For the same compound, the concentration for half-maximal inhibition (IC50) in data set [7] was found to be 3.05 µM. In [8], the result was Active.

Regarding `C=CCc1ccc(OCCC)c(-c2ccc(O)c(CC=C)c2)c1`, the IC50 in data set [1] is 14.7 µM; in data set [2], 14.7 µM; in [3], 15.5 µM; in data set [4], 26.4 µM; in [5], 15.9 µM; in data set [6], 17 µM. The concentration for half-maximal inhibition (IC50) in data set [7] stood at 22.4 µM.

As for `C=CCc1ccc(O)c(-c2ccc(O)c(CC=C)c2)c1` [HONOKIOL], the IC50 in data set [1] came to 38 µM; in [2] it was 31.6 µM; in data set [3], 23.9 µM; in data set [4], 31.6 µM; in data set [5] it was 31.2 µM; in data set [6], 29 µM. Moreover, the half-maximal inhibitory concentration (IC50) in [7] is 25.5 µM. In [9], this compound returned a Drug uptake of 17.8 µM. For the same compound, the outcome in data set [10] was Active.

Regarding `C=CCc1ccc(O)c(-c2ccc(OCCCCC)c(CC=C)c2)c1`, the half-maximal inhibitory concentration (IC50) in [3] was 19.2 µM. The CI in data set [11] is 0.79.

In the case of `COc1ccc2cc3[n+](cc2c1OC)CCc1cc2c(cc1-3)OCO2.[Cl-]` [BERBERINE CHLORIDE], the IC50 in [1] was above 50 µM; in [2] it was above 50 µM; in data set [3], above 50 µM; in data set [4] it was above 50 µM; in [5], above 50 µM; in [6], 31.7 µM. The IC50 in data set [7] is above 50 µM. The CI in data set [12] is recorded as above 1. In data set [13], the result was inactive.

Consider `C=CCc1ccc(OCCCCCCCCc2c3[n+](cc4c(OC)c(OC)ccc24)CCc2cc4c(cc2-3)OCO4)c(-c2ccc(O)c(CC=C)c2)c1`, for which the IC50 in [1] is 2.09 µM; in [2] it was 1.97 µM; in data set [3], 1.27 µM; in data set [4] it was 2.54 µM; in data set [5], 2.48 µM; in data set [6], 2 µM. In data set [7], the IC50 is 5.77 µM. Also, the result in data set [8] was Active.

In the case of `C=CCc1ccc(OCCCCCc2c3[n+](cc4c(OC)c(OC)ccc24)CCc2cc4c(cc2-3)OCO4)c(-c2ccc(O)c(CC=C)c2)c1`, the half-inhibitory concentration (IC50) in [1] is 2.9 µM; in data set [2], 1.59 µM; in data set [3], 2.32 µM; in data set [4], above 5 µM; in data set [5], 3.24 µM; in [6], 1.59 µM. Also, the concentration for half-maximal inhibition (IC50) in data set [7] was found to be 3.04 µM. Besides, the outcome in data set [8] was Active.

For the compound `C=CCc1ccc(O)c(-c2ccc(OCCC)c(CC=C)c2)c1`, the IC50 in data set [1] stood at 21 µM; in data set [2] it was 14.7 µM; in data set [3], 19.1 µM; in [4], 26.5 µM; in data set [5], 17.8 µM; in [6], 21.1 µM. For the same compound, the concentration for half-maximal inhibition (IC50) in [7] is 27.8 µM.

Regarding `C=CCc1ccc(OCCCCCc2c3[n+](cc4c(OC)c(OC)ccc24)CCc2cc4c(cc2-3)OCO4)c(-c2ccc(OCCC)c(CC=C)c2)c1`, the IC50 in data set [1] stood at 1.66 µM; in [2], 1.68 µM; in data set [3], 0.92 µM; in data set [4], 2.39 µM; in data set [5] it was 2.56 µM; in [6], 1.43 µM. Also, in data set [7], the IC50 worked out at 3.62 µM. In [8], the outcome was Active.

`CCCCCc1c2[n+](cc3c(OC)c(OC)ccc13)CCc1cc3c(cc1-2)OCO3.[I-]`: the IC50 in data set [3] amounted to 29.3 µM. In [14], the CI is given as 0.79. Moreover, in [13], the result was Active.

Turning to `C=CCc1ccc(O)c(-c2ccc(OCCCCCCCCc3c4[n+](cc5c(OC)c(OC)ccc35)CCc3cc5c(cc3-4)OCO5)c(CC=C)c2)c1`, the concentration for half-maximal inhibition (IC50) is 1.84 µM in data set [1]; 1.52 µM in data set [2]; 0.77 µM in data set [3]; 2.89 µM in data set [4]; 2.09 µM in data set [5]; 1.74 µM in data set [6]. In [7], the half-maximal inhibitory concentration (IC50) is 4.82 µM. Also, the outcome in data set [8] was Active.

As to `C=CCc1ccc(O)c(-c2ccc(OC)c(CC=C)c2)c1` [METHYLHONOKIOL], the IC50 in data set [1] turned out to be 22 µM; in data set [2], 14.7 µM; in [3], 17.5 µM; in [4] it was 21.1 µM; in [5], 16.7 µM; in data set [6] it was 17.9 µM. Moreover, in data set [7], the half-maximal inhibitory concentration (IC50) was found to be 23.9 µM.
